Measured values of several laboratories.
Protocols differ between the studies behind these lines.
SULT1B1: Sulfotransferase 1B1 (SULT1B1, Homo sapiens, UniProt O43704)
VIPR1: Vasoactive intestinal polypeptide receptor 1 (VIPR1, Homo sapiens, UniProt P32241)

COc1cc(Br)cc(Br)c1Oc1cc(Br)cc(Br)c1O  Km (SULT1B1; enzyme activity, substrate): 24.9 µM
Cc1nn(C)cc1-c1nc2c(N3CCN(Cc4ccc(Cl)cc4)CC3)c(Cl)cnc2[nH]1  remaining binding (Wee1-like protein kinase 2 (WEE2, Homo sapiens, UniProt P0C1S8); binding, competition with immobilised ligand; 1 µM): 99%
O=C(Nc1cccnn1)N1CCN([C@@H]2CCOc3cc(C(F)(F)F)ccc32)CC1  inhibition (VIPR1; cell-free assay; 20 µM): -11%
O=[N+]([O-])c1cc[n+]([O-])c2ccccc12  remaining activity (TcPGFS (Trypanosoma cruzi, UniProt Q8I6L9); enzyme activity, inhibitor; 200 µM): 76%
O=C(Nc1cccnc1)N1CCC(Cc2cccc(Oc3ccc(C(F)(F)F)cn3)c2)CC1  kinact/KI (Fatty-acid amide hydrolase 1 (Faah, Rattus norvegicus, UniProt P97612); enzyme activity, inhibitor): 3900 M⁻¹ s⁻¹
Oc1c(Br)cc(Br)cc1Oc1ccc(Br)cc1Br  Km (SULT1B1; enzyme activity, substrate): 0.172 µM
N=C(N)c1ccc2cc(OC(=O)c3ccc(N=C(N)N)cc3)ccc2c1  inhibition (Cathepsin S (CTSS, Homo sapiens, UniProt P25774); enzyme activity, inhibitor; 10 µM): 8%
Nc1ncc(-c2nc(N3CCOCC3)nc(N3CCOCC3)n2)c(C(F)F)n1  remaining binding (Uncharacterized serine/threonine-protein kinase SBK3 (SBK3, Homo sapiens, UniProt P0C264); binding, competition with immobilised ligand; 10 µM): 85%
CCN(CC)CCCC[C@H](NC(=O)[C@H](CC(C)C)NC(=O)[C@H](C)NC(=O)[C@H](Cc1ccccc1)NC(=O)c1ccc(C(C)(C)C)cc1)C(=O)N[C@@H](CO)C(=O)OC  remaining binding (VIPR1; ligand displacement, radioligand; 10 µM): 110%
CN(C)C(=O)COC(=O)Cc1ccc(OC(=O)c2ccc(NC(=N)N)cc2)cc1  inhibition (Dipeptidyl peptidase 3 (DPP3, Homo sapiens, UniProt Q9NY33); enzyme activity, inhibitor; 10 µM): 8%
CN1CCN(c2cc(-c3ccncc3)c(-c3ccc4ccccc4c3)nn2)CC1  activation (Prokineticin receptor 1 (PROKR1, Homo sapiens, UniProt Q8TCW9); calcium signal, agonist; PK-1; 12.5 µM): -0.3%
COc1ncccc1-c1cnn2ccc(N3CCN(C(=O)OC(C)C)CC3)nc12  remaining binding (Bone morphogenetic protein receptor type-1B (BMPR1B, Homo sapiens, UniProt O00238); binding, competition with immobilised ligand; 1 µM): 100%
